12 molecules from ChEMBL document CHEMBL3232830, “Effect of prime-site sequence of retro-inverso-modified HTLV-1 protease inhibitor” (Bioorg Med Chem, 2014) can be followed below.

Assay [1] deals with Protease (Human T-cell leukemia virus type I, UniProt Q82134, C109A/C90A/L40I). The assay can be described thus: (§1) Inhibition of HTLV-1 protease L40I/C90A/C109A mutant using dodecapeptide as substrate by HPLC analysis. The method in brief:
(§2)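 Synthetic mutant HTLV-1 protease at 5.6 nM, with a dodecapeptide substrate, in 0.5 M sodium acetate pH 5.6 containing 10% glycerol, 10 mM DTT and 4 M NaCl. Loss of substrate during incubation followed by reversed-phase HPLC (C18, 10–40% CH3CN gradient over 30 min in 0.1% TFA). IC50 from a sigmoidal dose–response curve; assay run three times.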

Assay [2] deals with Protease (Human T-cell leukemia virus type I, UniProt Q82134, L40I/C90A/C109A). The description is as §1. In a few lines: as §2

Each structure is given as a SMILES string. Starred links: 1 amine or outer side, 2 acyl side, 3 side chain; linkers in the order of their positions; H or OH if unused. Non-standard residues stand in square brackets, D forms with d. Residues, ends and D or L forms follow the SMILES beside them. *: point of attachment. X1 = CC(C)C[C@H](C(=O)[*:2])[C@H](O)C[C@H]1CCCN1[*:1]; CO = O=C([*:1])[*:2]; NHBn = c1ccc(CN*)cc1

Sequence of Protease (Human T-cell leukemia virus type I, UniProt Q82134, C109A/C90A/L40I) (Q82134 entry or part of it C109A/C90A/L40I): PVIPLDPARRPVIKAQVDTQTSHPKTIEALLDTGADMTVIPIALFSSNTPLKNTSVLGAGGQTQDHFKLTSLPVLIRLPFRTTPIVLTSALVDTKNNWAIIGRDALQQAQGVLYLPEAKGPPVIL
Sequence of Protease (Human T-cell leukemia virus type I, UniProt Q82134, L40I/C90A/C109A) (Q82134 entry or part of it L40I/C90A/C109A): as the sequence (Q82134 entry or part of it C109A/C90A/L40I) above

Turning to `CC[C@@H](C)[C@@H](NC(=O)[C@@H](CC(C)C)[C@H](O)C[C@H]1CCCN1C(=O)OCc1ccccc1)C(=O)N[C@@H](C(=O)N1CCC[C@@H]1C(=O)N1CCC[C@@H]1C(N)=O)C(C)C`, it took 380 µM to reach half-maximal inhibition at Protease [1] (IC50).
Still for that read-out and setting: in the case of `CC[C@@H](C)[C@@H](NC(=O)[C@@H](CC(C)C)[C@H](O)C[C@H]1CCCN1C(=O)c1ccccc1)C(=O)N[C@@H](C(=O)N1CCC[C@@H]1C(=O)N1CCC[C@@H]1C(N)=O)C(C)C` it was 1100 µM.
Still for that read-out and setting: in the case of `CC[C@@H](C)[C@@H](N)C(=O)N1CCC[C@@H]1C[C@@H](O)[C@H](CC(C)C)C(=O)N[C@@H](C(=O)N[C@@H](C(=O)N1CCC[C@@H]1C(=O)N1CCC[C@@H]1C(N)=O)C(C)C)[C@H](C)CC` it was 1500 µM; in that of `CC[C@@H](C)[C@@H](NC(=O)[C@@H](CC(C)C)[C@H](O)C[C@H]1CCCN1C(=O)CCC(C)C)C(=O)N[C@@H](C(=O)N1CCC[C@@H]1C(=O)N1CCC[C@@H]1C(N)=O)C(C)C`, 520 µM.
Turning to `CC[C@@H](C)[C@@H](NC(=O)[C@@H](CC(C)C)[C@H](O)C[C@H]1CCCN1C(=O)[C@H](NC(C)=O)[C@H](C)CC)C(=O)N[C@@H](C(=O)N1CCC[C@@H]1C(=O)N1CCC[C@@H]1C(N)=O)C(C)C` (Ac-[dI][X1][dI][dV][dP][dP]-NH2), on Protease [1], the IC50 is 110 µM.
On the same count and under the same terms, in the case of `CC[C@@H](C)[C@@H](NC(=O)[C@@H](CC(C)C)[C@H](O)C[C@H]1CCCN1C(=O)/C=C/c1ccccc1)C(=O)N[C@@H](C(=O)N1CCC[C@@H]1C(=O)N1CCC[C@@H]1C(N)=O)C(C)C` it was 290 µM.
On to `CC[C@@H](C)[C@@H](NC(=O)[C@@H](CC(C)C)[C@H](O)C[C@H]1CCCN1)C(=O)N[C@@H](C(=O)N1CCC[C@@H]1C(=O)N1CCC[C@@H]1C(N)=O)C(C)C`, for which the IC50 result on Protease [2] is “Not Active”.
On to `CC[C@@H](C)[C@@H](NC(=O)[C@@H](CC(C)C)[C@H](O)C[C@H]1CCCN1C(=O)NCc1ccccc1)C(=O)N[C@@H](C(=O)N1CCC[C@@H]1C(=O)N1CCC[C@@H]1C(N)=O)C(C)C` ({NHBn-CO}-[X1][dI][dV][dP][dP]-NH2), for which the IC50 against Protease [1] was determined as 160 µM.
For the molecule `CC[C@@H](C)[C@@H](NC(=O)[C@@H](CC(C)C)[C@H](O)C[C@H]1CCCN1C(=O)[C@H](NC(=O)[C@H](N)CCC(N)=O)[C@H](C)CC)C(=O)N[C@@H](C(=O)N1CCC[C@@H]1C(=O)N1CCC[C@@H]1C(N)=O)C(C)C`, half-maximal inhibition on Protease [1] (IC50) was put at 2000 µM.
Still for that read-out and setting: in the case of `CCCC(CCC)C(=O)N1CCC[C@@H]1C[C@@H](O)[C@H](CC(C)C)C(=O)N[C@@H](C(=O)N[C@@H](C(=O)N1CCC[C@@H]1C(=O)N1CCC[C@@H]1C(N)=O)C(C)C)[C@H](C)CC` it was 420 µM.
On to `CC[C@@H](C)[C@@H](NC(=O)[C@@H](CC(C)C)[C@H](O)C[C@H]1CCCN1C(=O)C(C)(C)C)C(=O)N[C@@H](C(=O)N1CCC[C@@H]1C(=O)N1CCC[C@@H]1C(N)=O)C(C)C`, for which 1000 µM corresponded to half-maximal inhibition on Protease [1] (IC50).
The same measure, in the same setting: to `CC[C@@H](C)[C@@H](NC(=O)[C@@H](CC(C)C)[C@H](O)C[C@H]1CCCN1C(=O)CCc1ccccc1)C(=O)N[C@@H](C(=O)N1CCC[C@@H]1C(=O)N1CCC[C@@H]1C(N)=O)C(C)C` belongs 160 µM.
